In ChEMBL document CHEMBL5055621, “Synthesis and Characterization of the Novel Rodent-Active and CNS-Penetrant P2X7 Receptor Antagonist Lu AF27139” (J Med Chem, 2021):

Assays:
[1] = Volume of distribution at steady state in rat at 1 mg/kg, iv and 2 mg/kg, po; assay type: ADME, organism-based; details: in vivo
Method in brief: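 Plasma concentration–time profiles were obtained in rats after an iv dose of 1 mg/kg and a po dose of 2 mg/kg. Parameters were estimated by noncompartmental analysis. In vivo work used male Sprague–Dawley rats of 150−200 g unless noted otherwise.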

THP-1 = assay: Antiinflammatory activity against human THP-1 cells assessed as reduction in LPS and BzATP-induced IL-1beta release measured after 50 mins by microplate reader; assay type: functional, cell-based; details: THP-1, 50 min
Method in brief: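 THP-1 cells were differentiated with IFN-γ 10 ng/mL for 48 h and primed with LPS (100 ng/mL final) for 3.5 h at 10k cells/well. Compound was added for 20 min, then BzATP (1 mM final) for 30 min at 37 °C. Supernatant IL-1β was read by human AlphaLISA.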

Cytochrome P450 1A2 = molecular target: T1, Cytochrome P450 1A2 (Homo sapiens, UniProt P05177); assay: Inhibition of CYP1A2 (unknown origin) upto 25 uM; assay type: ADME
T1 sequence (P05177 whole entry): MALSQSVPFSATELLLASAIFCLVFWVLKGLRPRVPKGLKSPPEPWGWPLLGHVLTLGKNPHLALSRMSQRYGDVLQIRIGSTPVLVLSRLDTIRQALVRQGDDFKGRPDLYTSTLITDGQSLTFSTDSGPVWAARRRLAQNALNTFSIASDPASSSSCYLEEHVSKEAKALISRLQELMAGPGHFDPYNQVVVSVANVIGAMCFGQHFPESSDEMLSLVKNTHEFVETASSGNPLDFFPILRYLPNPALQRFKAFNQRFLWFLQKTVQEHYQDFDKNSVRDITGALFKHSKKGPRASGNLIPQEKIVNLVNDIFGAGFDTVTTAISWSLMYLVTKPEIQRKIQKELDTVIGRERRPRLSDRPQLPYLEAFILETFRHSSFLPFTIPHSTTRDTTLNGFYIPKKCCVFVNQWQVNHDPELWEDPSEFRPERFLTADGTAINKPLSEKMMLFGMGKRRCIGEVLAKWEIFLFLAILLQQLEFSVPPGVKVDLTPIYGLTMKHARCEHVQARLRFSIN

Cytochrome P450 2B6 = molecular target: T2, Cytochrome P450 2B6 (Homo sapiens, UniProt P20813); assay: Time dependent inhibition of CYP2B6 (unknown origin) upto 25 uM; assay type: ADME
T2 sequence (P20813 whole entry): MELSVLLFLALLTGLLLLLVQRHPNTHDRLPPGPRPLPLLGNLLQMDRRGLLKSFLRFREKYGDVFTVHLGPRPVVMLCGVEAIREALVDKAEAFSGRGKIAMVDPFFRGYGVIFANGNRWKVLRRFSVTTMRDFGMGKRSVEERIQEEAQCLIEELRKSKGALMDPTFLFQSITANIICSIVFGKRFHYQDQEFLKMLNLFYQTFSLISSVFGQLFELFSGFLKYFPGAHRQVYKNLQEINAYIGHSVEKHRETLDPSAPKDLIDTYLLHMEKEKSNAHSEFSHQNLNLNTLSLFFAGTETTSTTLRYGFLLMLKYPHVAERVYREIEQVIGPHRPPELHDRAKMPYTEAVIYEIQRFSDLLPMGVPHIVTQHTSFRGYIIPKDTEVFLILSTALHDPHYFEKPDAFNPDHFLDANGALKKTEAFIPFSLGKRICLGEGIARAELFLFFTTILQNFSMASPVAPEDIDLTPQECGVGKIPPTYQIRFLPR

[2] = Cmax in female mouse at 100 mg/kg, po after 14 days; details: in vivo
Cytochrome P450 2C19 = Cytochrome P450 2C19 (Homo sapiens, UniProt P33261); assay: Time dependent inhibition of CYP2C19 (unknown origin) upto 25 uM; assay type: ADME
[3] = AUC (0 to 8 hrs) in female mouse at 100 mg/kg, po after 14 days; details: in vivo
[4] = molecular target: T3, Potassium voltage-gated channel subfamily KQT member 1 (Homo sapiens, UniProt P51787); assay: Inhibition of human KCNQ1 at 10 uM
T3 sequence (P51787 whole entry): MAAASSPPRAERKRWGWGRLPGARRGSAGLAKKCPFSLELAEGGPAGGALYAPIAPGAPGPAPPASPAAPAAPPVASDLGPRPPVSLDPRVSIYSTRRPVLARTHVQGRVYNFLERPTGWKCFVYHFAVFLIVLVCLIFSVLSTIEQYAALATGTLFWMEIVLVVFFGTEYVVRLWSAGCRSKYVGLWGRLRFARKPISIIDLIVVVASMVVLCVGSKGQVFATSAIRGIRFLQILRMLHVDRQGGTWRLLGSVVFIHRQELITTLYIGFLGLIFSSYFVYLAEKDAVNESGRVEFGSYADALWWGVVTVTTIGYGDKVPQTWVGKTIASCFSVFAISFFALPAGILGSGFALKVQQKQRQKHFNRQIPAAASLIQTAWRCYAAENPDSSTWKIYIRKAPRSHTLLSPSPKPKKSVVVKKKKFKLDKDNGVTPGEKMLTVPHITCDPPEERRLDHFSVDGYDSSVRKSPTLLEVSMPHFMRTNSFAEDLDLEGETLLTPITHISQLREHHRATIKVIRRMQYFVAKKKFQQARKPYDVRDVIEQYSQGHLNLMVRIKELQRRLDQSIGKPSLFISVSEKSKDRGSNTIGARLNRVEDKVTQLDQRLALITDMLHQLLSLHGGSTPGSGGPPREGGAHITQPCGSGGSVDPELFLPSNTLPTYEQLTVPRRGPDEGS
Method in brief: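 Human Nav1.5, Cav1.2 and KCNQ1/minK channels were tested at 10 μM.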

[5] = Free plasma concentration in rat at 30 mg/kg, po after 1 hr by ex vivo equilibrium dialysis; assay type: ADME, organism-based
Method in brief: (§1)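 Male Sprague–Dawley rats were dosed orally at 1–100 mg/kg, and total plasma concentration was measured at 1 and 2 h. This was multiplied by fraction unbound from ex vivo equilibrium dialysis; mean ± SEM, n = 3 animals.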

[6] = Half life in rat at 1 mg/kg, iv and 2 mg/kg, po; assay type: ADME, organism-based; details: in vivo
Method in brief: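 Rats received 1 mg/kg iv or 2 mg/kg po. The plasma concentration–time profile was analysed by a noncompartmental model to give half-life, Cmax, Tmax and absolute oral bioavailability.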

[7] = Free plasma concentration in rat at 1 mg/kg, po after 2 hrs by ex vivo equilibrium dialysis; assay type: ADME, organism-based; method in brief: as §1

Chain of Cytochrome P450 2C19 (P33261 whole entry): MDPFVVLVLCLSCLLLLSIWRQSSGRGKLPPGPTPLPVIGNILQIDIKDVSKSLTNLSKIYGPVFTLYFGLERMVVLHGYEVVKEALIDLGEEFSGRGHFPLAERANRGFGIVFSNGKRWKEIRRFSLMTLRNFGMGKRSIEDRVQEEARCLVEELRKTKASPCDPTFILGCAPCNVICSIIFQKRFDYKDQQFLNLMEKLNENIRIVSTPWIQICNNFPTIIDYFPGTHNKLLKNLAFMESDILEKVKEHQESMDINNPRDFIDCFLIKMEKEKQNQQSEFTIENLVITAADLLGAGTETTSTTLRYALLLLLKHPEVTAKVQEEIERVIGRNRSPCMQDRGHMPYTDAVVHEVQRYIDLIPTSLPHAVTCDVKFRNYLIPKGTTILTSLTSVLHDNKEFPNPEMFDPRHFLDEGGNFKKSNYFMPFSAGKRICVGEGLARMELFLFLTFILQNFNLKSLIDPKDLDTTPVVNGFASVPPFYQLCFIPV

Vdss [1]: 0.95 L/kg
IC50 (THP-1): 0.038 µM
inhibition (INH) (Cytochrome P450 1A2): Not Active
TDI (Cytochrome P450 2B6): Not Active
Cmax [2]: 61.6 µM
TDI (Cytochrome P450 2C19): Not Active
AUC at 336 h [3]: 131 µM·h
inhibition (INH) [4]: Not Active
Cp(f) [5]: 0.414 µM
half-life [6]: 2.7 h
Cp(f) [7]: 0.0228 µM
SMILES: O=C(NC[C@H](c1ccc(Cl)cc1)N1CCOCC1)c1sc(-c2ncccn2)nc1C(F)(F)F
